Measured values taken from ChEMBL document CHEMBL3244113, “Antimycotic imidazoles. part 4. Synthesis and antifungal activity of ketoconazole, a new potent orally active broad-spectrum antifungal agent” (1979).
The source made the active and inactive calls. No cut-off for these calls is given here.

Experiments:
Candida tropicalis [1] = assay: Antifungal activity against Candida tropicalis assessed as growth inhibition in sabouraud broth after 14 days in presence of 10% inactivated bovine serum; format: functional
Method in brief: (§1)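 Broth dilution in Sabouraud broth, with or without 10% inactivated bovine serum, incubated 14 days. Read-out: concentration (µg/mL) giving complete or marked inhibition of growth. Tested in preliminary experiments.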

Candida albicans [2] = assay: Antifungal activity against Candida albicans assessed as growth inhibition in sabouraud broth after 14 days in presence of 10% inactivated bovine serum; format: functional; method in brief: as §1
Aspergillus fumigatus [3] = assay: Antifungal activity against Aspergillus fumigatus assessed as growth inhibition in sabouraud broth after 14 days in presence of 10% inactivated bovine serum; format: functional
Sporothrix schenckii [4] = assay: Antifungal activity against Sporothrix schenckii assessed as growth inhibition in sabouraud broth after 14 days in presence of 10% inactivated bovine serum; format: functional; method in brief: as §1
Candida albicans [5] = assay: Antifungal activity against Candida albicans B2630 infected in ovariectomized and hysterectomized Wistar rat vaginal candidosis model at 1.25 mg/kg, po for 14 days by prophylactic treatment; format: functional, organism-based; parameters: dose 1.25 mg/kg
Method in brief: (§2)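 Female Wistar rats (100 g) were ovariectomized and hysterectomized under thalamonal anaesthesia. From 3 weeks later, and weekly thereafter, each received oestradiol undecanoate 100 µg in sesame oil s.c. Pseudooestrus was confirmed by vaginal smear. Rats were infected intravaginally with 8×10^5 C. albicans B 2630 cells in 0.2 mL saline. Compound in PEG 200 was given daily by gavage from the day of infection. Vaginal swab smears were taken on days 7, 11 and 14. Read-out: negative animals/total.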

Candida albicans [6] = assay: Antifungal activity against Candida albicans B2630 infected in ovariectomized and hysterectomized Wistar rat vaginal candidosis model at 2.5 mg/kg, po for 14 days by prophylactic treatment; format: functional, organism-based; parameters: dose 2.5 mg/kg; method in brief: as §2
Candida albicans [7] = assay: Antifungal activity against Candida albicans B2630 infected in ovariectomized and hysterectomized Wistar rat vaginal candidosis model at 5 mg/kg, po for 14 days by prophylactic treatment; format: functional; method in brief: as §2
Candida albicans [8] = assay: Antifungal activity against Candida albicans B2630 infected in ovariectomized and hysterectomized Wistar rat vaginal candidosis model at 2.5 mg/kg, po for 11 days by prophylactic treatment; format: functional, organism-based; parameters: dose 2.5 mg/kg
Candida albicans [9] = assay: Antifungal activity against Candida albicans B2630 infected in ovariectomized and hysterectomized Wistar rat vaginal candidosis model at 5 mg/kg, po for 5 days by prophylactic treatment; format: functional, organism-based; parameters: dose 5 mg/kg
Candida albicans [10] = assay: Antifungal activity against Candida albicans B2630 infected in guinea pig cutaneous candidosis model at 0.63 mg/kg, po for 14 days measured on day 21; format: functional, organism-based; parameters: dose 0.63 mg/kg
Method in brief: (§3)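 Guinea pig cutaneous candidosis. Compound dissolved in PEG 200, given by oral gavage once daily for 14 consecutive days; placebo group included. Read-out: ratio of infection-negative animals to total at day 21.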

Candida albicans [11] = assay: Antifungal activity against Candida albicans B2630 infected in guinea pig cutaneous candidosis model at 2.5 mg/kg, po for 14 days measured on day 21; format: functional, organism-based; parameters: dose 2.5 mg/kg; method in brief: as §3
Candida albicans [12] = assay: Antifungal activity against Candida albicans B2630 infected in guinea pig cutaneous candidosis model at 10 mg/kg, po for 14 days measured on day 21; format: functional, organism-based; parameters: dose 10 mg/kg; method in brief: as §3
Coccidioides immitis = assay: Antifungal activity against Coccidioides immitis infected in mouse coccidioidomycosis model assessed as cell killing activity at 40 mg/kg, po od for 2.5 weeks relative to control; format: functional
Microsporum canis [13] = assay: Antifungal activity against Microsporum canis assessed as growth inhibition in sabouraud broth after 14 days; format: functional; method in brief: as §1
[14] = test system: Trichophyton mentagrophytes; assay: Antifungal activity against Trichophyton mentagrophytes assessed as growth inhibition in sabouraud broth after 14 days; format: functional; method in brief: as §1
Trichophyton rubrum = assay: Antifungal activity against Trichophyton rubrum assessed as growth inhibition in sabouraud broth after 14 days; format: functional; method in brief: as §1
Cryptococcus neoformans = assay: Antifungal activity against Cryptococcus neoformans assessed as growth inhibition in sabouraud broth after 14 days; format: functional; method in brief: as §1
Candida tropicalis [15] = assay: Antifungal activity against Candida tropicalis assessed as growth inhibition in sabouraud broth after 14 days; format: functional; method in brief: as §1
Candida albicans [16] = assay: Antifungal activity against Candida albicans assessed as growth inhibition in sabouraud broth after 14 days; format: functional; method in brief: as §1
Aspergillus fumigatus [17] = assay: Antifungal activity against Aspergillus fumigatus assessed as growth inhibition in sabouraud broth after 14 days; format: functional
Sporothrix schenckii [18] = assay: Antifungal activity against Sporothrix schenckii assessed as growth inhibition in sabouraud broth after 14 days; format: functional; method in brief: as §1
Saprolegnia = assay: Antifungal activity against Saprolegnia Sp. assessed as growth inhibition in sabouraud broth after 14 days; format: functional; method in brief: as §1
Phialophora verrucosa = assay: Antifungal activity against Phialophora verrucosa assessed as growth inhibition in sabouraud broth after 14 days; format: functional; method in brief: as §1
[19] = test system: Erysipelothrix rhusiopathiae; assay: Antifungal activity against Erysipelothrix insidiosa assessed as growth inhibition in sabouraud broth after 14 days; format: functional; method in brief: as §1
[20] = test system: Staphylococcus haemolyticus; assay: Antifungal activity against Staphylococcus haemolyticus assessed as growth inhibition in sabouraud broth after 14 days; format: functional; method in brief: as §1
Streptococcus pyogenes = assay: Antifungal activity against Streptococcus pyogenes assessed as growth inhibition in sabouraud broth after 14 days; format: functional; method in brief: as §1
Microsporum canis [21] = assay: Antifungal activity against Microsporum canis assessed as growth inhibition in sabouraud broth after 14 days in presence of 10% inactivated bovine serum; format: functional; method in brief: as §1
[22] = test system: Trichophyton mentagrophytes; assay: Antifungal activity against Trichophyton mentagrophytes assessed as growth inhibition in sabouraud broth after 14 days in presence of 10% inactivated bovine serum; format: functional; method in brief: as §1

| Compound | GI (Candida tropicalis [1]) | GI (Candida albicans [2]) | GI (Aspergillus fumigatus [3]) | GI (Sporothrix schenckii [4]) | GI (Microsporum canis [13]) | GI [14] | GI (Trichophyton rubrum) | GI (Cryptococcus neoformans) | GI (Candida tropicalis [15]) | GI (Candida albicans [16]) | GI (Aspergillus fumigatus [17]) | GI (Sporothrix schenckii [18]) | GI (Saprolegnia) | GI (Phialophora verrucosa) | GI [19] | GI [20] | GI (Streptococcus pyogenes) | GI (Microsporum canis [21]) | GI [22] | other results |
| --- | --- | --- | --- | --- | --- | --- | --- | --- | --- | --- | --- | --- | --- | --- | --- | --- | --- | --- | --- | --- |
| CC(=O)N1CCN(c2ccc(OCC3COC(Cn4ccnc4)(c4ccc(Cl)cc4Cl)O3)cc2)CC1 (racemic) [KETOCONAZOLE] | 0.1 µg/mL | 1 µg/mL | 10 µg/mL | 1 µg/mL | 10 µg/mL | 0.1 µg/mL | 1 µg/mL | 1 µg/mL | 1 µg/mL | 10 µg/mL | 100 µg/mL | 1 µg/mL | 1 µg/mL | 1 µg/mL | 10 µg/mL | 100 µg/mL | 10 µg/mL | 1 µg/mL | 0.1 µg/mL | Activity (Candida albicans [5]): Active; Activity (Candida albicans [6]): Active; Activity (Candida albicans [7]): 100%; Activity (Candida albicans [8]): inactive; Activity (Candida albicans [9]): Active; Activity (Candida albicans [10]): inactive; Activity (Candida albicans [11]): Active; Activity (Candida albicans [12]): Active; Activity (Coccidioides immitis): >60% |
| Clc1ccc(COC(Cn2ccnc2)c2ccc(Cl)cc2Cl)c(Cl)c1 (configuration not stated) [MICONAZOLE] | >10 µg/mL | >10 µg/mL | >10 µg/mL | 10 µg/mL | 1 µg/mL | 0.01 µg/mL | 1 µg/mL | 1 µg/mL | 1 µg/mL | 10 µg/mL | 10 µg/mL | 1 µg/mL | 10 µg/mL | 100 µg/mL | 0.01 µg/mL | 10 µg/mL | 0.01 µg/mL | 10 µg/mL | 0.1 µg/mL |  |
